Data published in ChEMBL document CHEMBL3396998, “Synthesis and antitubercular evaluation of 4-carbonyl piperazine substituted 1,3-benzothiazin-4-one derivatives” (Bioorg Med Chem Lett, 2015).
Converted amounts (≈) assume the structure as drawn.

What was measured:
[1] = Aqueous solubility of the compound by HPLC method; type: physicochemical; conditions: water
[2] = tested on: Mycobacterium tuberculosis; test: Antitubercular activity against Mycobacterium tuberculosis H37Ra ATCC 25177 by MABA method; type: functional
[3] = Cytotoxicity against African green monkey Vero cells after 72 hrs by MTT assay; type: cell-based; conditions: chlorocebus sabaeus
In short: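 Vero cells were exposed to each compound over a broad concentration range. Viability was read by MTT, and cytotoxicity was reported as IC50.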

[4] = Ratio of aqueous solubility of BTZ038 to aqueous solubility of the compound by HPLC method; type: physicochemical; conditions: buffer
[5] = Ratio of aqueous solubility of PBTZ169 to aqueous solubility of the compound by HPLC method; type: physicochemical; conditions: buffer

SMILES: O=C(c1ccc([N+](=O)[O-])cc1)N1CCN(c2nc(=O)c3cc(C(F)(F)F)cc([N+](=O)[O-])c3s2)CC1
- solubility [1]: 1.67 µg/mL (≈ 3.28 µM)
- MIC90 [2]: 0.063 µM (≈ 0.0321 µg/mL)
- CC50 at 72 h [3]: > 125 µM

SMILES: O=C(c1ccccc1[N+](=O)[O-])N1CCN(c2nc(=O)c3cc(C(F)(F)F)cc([N+](=O)[O-])c3s2)CC1
- solubility [1]: 2.15 µg/mL (≈ 4.22 µM)
- MIC90 [2]: 0.13 µM (≈ 0.0662 µg/mL)
- CC50 at 72 h [3]: > 125 µM

SMILES: O=C(c1ccc(C(F)(F)F)cc1)N1CCN(c2nc(=O)c3cc(C(F)(F)F)cc([N+](=O)[O-])c3s2)CC1
- solubility [1]: 7.53 µg/mL (≈ 14.1 µM)
- MIC90 [2]: 0.031 µM (≈ 0.0165 µg/mL)
- CC50 at 72 h [3]: > 125 µM

SMILES: COc1ccc(CC(=O)N2CCN(c3nc(=O)c4cc(C(F)(F)F)cc([N+](=O)[O-])c4s3)CC2)cc1
- solubility [1]: 2.72 µg/mL (≈ 5.35 µM)
- MIC90 [2]: 0.13 µM (≈ 0.0661 µg/mL)
- CC50 at 72 h [3]: > 125 µM

SMILES: COc1ccccc1C(=O)N1CCN(c2nc(=O)c3cc(C(F)(F)F)cc([N+](=O)[O-])c3s2)CC1
- solubility [1]: 13.6 µg/mL (≈ 27.4 µM)
- MIC90 [2]: 0.063 µM (≈ 0.0312 µg/mL)
- CC50 at 72 h [3]: > 125 µM

SMILES: COc1cccc(C(=O)N2CCN(c3nc(=O)c4cc(C(F)(F)F)cc([N+](=O)[O-])c4s3)CC2)c1
- solubility [1]: 0.91 µg/mL (≈ 1.84 µM)
- MIC90 [2]: 0.031 µM (≈ 0.0153 µg/mL)
- CC50 at 72 h [3]: > 125 µM

SMILES: COc1ccc(C(=O)N2CCN(c3nc(=O)c4cc(C(F)(F)F)cc([N+](=O)[O-])c4s3)CC2)cc1
- solubility [1]: 0.22 µg/mL (≈ 0.445 µM)
- MIC90 [2]: 0.13 µM (≈ 0.0643 µg/mL)
- CC50 at 72 h [3]: > 125 µM

SMILES: Cc1ccc(C(=O)N2CCN(c3nc(=O)c4cc(C(F)(F)F)cc([N+](=O)[O-])c4s3)CC2)cc1
- solubility [1]: 6.7 µg/mL (≈ 14 µM)
- MIC90 [2]: 0.031 µM (≈ 0.0148 µg/mL)
- CC50 at 72 h [3]: > 125 µM

SMILES: CCc1ccc(C(=O)N2CCN(c3nc(=O)c4cc(C(F)(F)F)cc([N+](=O)[O-])c4s3)CC2)cc1
- solubility [1]: < 0.1 µg/mL
- MIC90 [2]: 0.031 µM (≈ 0.0153 µg/mL)
- CC50 at 72 h [3]: > 125 µM

SMILES: CC(C)(C)c1ccc(C(=O)N2CCN(c3nc(=O)c4cc(C(F)(F)F)cc([N+](=O)[O-])c4s3)CC2)cc1
- solubility [1]: 1.25 µg/mL (≈ 2.4 µM)
- MIC90 [2]: 0.016 µM (≈ 0.00833 µg/mL)
- CC50 at 72 h [3]: > 125 µM

SMILES: O=C(c1ccccc1F)N1CCN(c2nc(=O)c3cc(C(F)(F)F)cc([N+](=O)[O-])c3s2)CC1
- solubility [1]: 3.1 µg/mL (≈ 6.43 µM)
- MIC90 [2]: 0.008 µM (≈ 0.00386 µg/mL)
- CC50 at 72 h [3]: > 125 µM

SMILES: O=C(c1cccc(F)c1)N1CCN(c2nc(=O)c3cc(C(F)(F)F)cc([N+](=O)[O-])c3s2)CC1
- solubility [1]: 0.2 µg/mL (≈ 0.415 µM)
- MIC90 [2]: 0.016 µM (≈ 0.00772 µg/mL)
- CC50 at 72 h [3]: > 125 µM

SMILES: O=C(c1ccc(F)cc1)N1CCN(c2nc(=O)c3cc(C(F)(F)F)cc([N+](=O)[O-])c3s2)CC1
- solubility [1]: 1.69 µg/mL (≈ 3.5 µM)
- MIC90 [2]: 0.031 µM (≈ 0.015 µg/mL)
- CC50 at 72 h [3]: > 125 µM

SMILES: O=C(c1ccccc1Cl)N1CCN(c2nc(=O)c3cc(C(F)(F)F)cc([N+](=O)[O-])c3s2)CC1
- solubility [1]: 8.18 µg/mL (≈ 16.4 µM)
- MIC90 [2]: 0.016 µM (≈ 0.00798 µg/mL)
- CC50 at 72 h [3]: > 125 µM

SMILES: O=C(c1ccc(Cl)cc1)N1CCN(c2nc(=O)c3cc(C(F)(F)F)cc([N+](=O)[O-])c3s2)CC1
- solubility [1]: 5.19 µg/mL (≈ 10.4 µM)
- MIC90 [2]: 0.016 µM (≈ 0.00798 µg/mL)
- CC50 at 72 h [3]: > 125 µM

SMILES: O=C(C1CC1)N1CCN(c2nc(=O)c3cc(C(F)(F)F)cc([N+](=O)[O-])c3s2)CC1
- solubility [1]: 52.9 µg/mL (≈ 123 µM)
- MIC90 [2]: 0.13 µM (≈ 0.0557 µg/mL)
- CC50 at 72 h [3]: > 125 µM

SMILES: O=C(C1CCC1)N1CCN(c2nc(=O)c3cc(C(F)(F)F)cc([N+](=O)[O-])c3s2)CC1
- solubility [1]: 39.3 µg/mL (≈ 88.8 µM)
- MIC90 [2]: 0.031 µM (≈ 0.0137 µg/mL)
- CC50 at 72 h [3]: > 125 µM

SMILES: O=C(C1CCCC1)N1CCN(c2nc(=O)c3cc(C(F)(F)F)cc([N+](=O)[O-])c3s2)CC1
- solubility [1]: 5.34 µg/mL (≈ 11.7 µM)
- MIC90 [2]: 0.016 µM (≈ 0.0073 µg/mL)
- CC50 at 72 h [3]: 120 µM

SMILES: O=C(C1CCCCC1)N1CCN(c2nc(=O)c3cc(C(F)(F)F)cc([N+](=O)[O-])c3s2)CC1
- solubility [1]: 3.24 µg/mL (≈ 6.89 µM)
- MIC90 [2]: 0.031 µM (≈ 0.0146 µg/mL)
- CC50 at 72 h [3]: 88.7 µM

SMILES: O=C(CC1CCCCC1)N1CCN(c2nc(=O)c3cc(C(F)(F)F)cc([N+](=O)[O-])c3s2)CC1
- solubility [1]: 0.12 µg/mL (≈ 0.248 µM)
- MIC90 [2]: 0.016 µM (≈ 0.00775 µg/mL)
- CC50 at 72 h [3]: > 125 µM

SMILES: CC(C)(C)C1CCC(C(=O)N2CCN(c3nc(=O)c4cc(C(F)(F)F)cc([N+](=O)[O-])c4s3)CC2)CC1 (stereo not drawn)
- solubility [1]: < 0.1 µg/mL
- MIC90 [2]: 0.004 µM (≈ 0.00211 µg/mL)
- CC50 at 72 h [3]: > 125 µM

SMILES: O=C(N1CCN(c2nc(=O)c3cc(C(F)(F)F)cc([N+](=O)[O-])c3s2)CC1)C12CC3CC(CC(C3)C1)C2
- solubility [1]: 2.95 µg/mL (≈ 5.65 µM)
- MIC90 [2]: 0.031 µM (≈ 0.0162 µg/mL)
- CC50 at 72 h [3]: > 125 µM

SMILES: CC(=O)N1CCN(c2nc(=O)c3cc(C(F)(F)F)cc([N+](=O)[O-])c3s2)CC1
- solubility [1]: 83.9 µg/mL (≈ 208 µM)
- MIC90 [2]: > 0.13 µM
- CC50 at 72 h [3]: > 125 µM

SMILES: CCC(=O)N1CCN(c2nc(=O)c3cc(C(F)(F)F)cc([N+](=O)[O-])c3s2)CC1
- solubility [1]: 3.29 µg/mL (≈ 7.9 µM)
- MIC90 [2]: 0.016 µM (≈ 0.00666 µg/mL)
- CC50 at 72 h [3]: > 125 µM

SMILES: CCCC(=O)N1CCN(c2nc(=O)c3cc(C(F)(F)F)cc([N+](=O)[O-])c3s2)CC1
- solubility [1]: 2.46 µg/mL (≈ 5.72 µM)
- MIC90 [2]: 0.13 µM (≈ 0.056 µg/mL)
- CC50 at 72 h [3]: > 125 µM

SMILES: CCCCC(=O)N1CCN(c2nc(=O)c3cc(C(F)(F)F)cc([N+](=O)[O-])c3s2)CC1
- solubility [1]: 42.5 µg/mL (≈ 95.6 µM)
- MIC90 [2]: 0.031 µM (≈ 0.0138 µg/mL)
- CC50 at 72 h [3]: > 125 µM

SMILES: CSCC(=O)N1CCN(c2nc(=O)c3cc(C(F)(F)F)cc([N+](=O)[O-])c3s2)CC1
- solubility [1]: 15.2 µg/mL (≈ 33.8 µM)
- MIC90 [2]: 0.13 µM (≈ 0.0583 µg/mL)
- CC50 at 72 h [3]: > 125 µM

SMILES: CC(C)(C)C(=O)N1CCN(c2nc(=O)c3cc(C(F)(F)F)cc([N+](=O)[O-])c3s2)CC1
- solubility [1]: 5.87 µg/mL (≈ 13.2 µM)
- MIC90 [2]: 0.031 µM (≈ 0.0138 µg/mL)
- CC50 at 72 h [3]: > 125 µM

SMILES: CC(C)CC(=O)N1CCN(c2nc(=O)c3cc(C(F)(F)F)cc([N+](=O)[O-])c3s2)CC1
- solubility [1]: 66.3 µg/mL (≈ 149 µM)
- MIC90 [2]: 0.031 µM (≈ 0.0138 µg/mL)
- CC50 at 72 h [3]: > 125 µM

SMILES: CCC(C)C(=O)N1CCN(c2nc(=O)c3cc(C(F)(F)F)cc([N+](=O)[O-])c3s2)CC1 (stereo not drawn)
- solubility [1]: 104 µg/mL (≈ 234 µM)
- MIC90 [2]: 0.008 µM (≈ 0.00356 µg/mL)
- Ratio [4]: 100
- CC50 at 72 h [3]: > 125 µM
- Ratio [5]: 10

SMILES: CC1COC2(CCN(c3nc(=O)c4cc(C(F)(F)F)cc([N+](=O)[O-])c4s3)CC2)O1 (racemic)
- solubility [1]: 0.94 µg/mL (≈ 2.18 µM)
- MIC90 [2]: 0.004 µM (≈ 0.00173 µg/mL)
- CC50 at 72 h [3]: > 125 µM

SMILES: O=c1nc(N2CCN(CC3CCCCC3)CC2)sc2c([N+](=O)[O-])cc(C(F)(F)F)cc12 [MACOZINONE]
- solubility [1]: 9.07 µg/mL (≈ 19.9 µM)
- MIC90 [2]: < 0.004 µM
- CC50 at 72 h [3]: > 125 µM
